{
  "source": "paper PMC6936558",
  "about": "(Proceedings of the National Academy of Sciences of the …, 2019)",
  "key": {"[1]": {"tested_on": "SpyCatcher003", "experiment": "Isothermal titration calorimetry", "type": "binding, Streptococcus pyogenes", "details": "PBS pH 7.4, 25 °C"}, "[2]": {"biological_target": "SpyCatcher002-555", "experiment": "FRET or BRET"}, "[3]": {"biological_target": "SpyCatcher003", "experiment": "SPR"}, "[4]": {"biological_target": "SpyCatcher003-555", "experiment": "FRET or BRET"}, "[5]": {"biological_target": "SpyCatcher003", "experiment": "covalent reaction followed by SDS/PAGE with Coomassie staining"}, "[6]": {"biological_target": "SpyCatcher003-sfGFP", "experiment": "covalent reaction"}, "[7]": {"tested_on": "SpyCatcher003-sfGFP", "experiment": "Comparison of stages of SpyTag development", "type": "biochemical", "details": "10 nM each, 10 min, SPG buffer pH 7.0 + 0.2% BSA, 25 °C; n = 3"}, "[8]": {"tested_on": "SpyCatcher002-sfGFP", "details": "cited from earlier work"}, "[9]": {"tested_on": "SpyCatcher002-555", "experiment": "Stopped-flow FRET kinetics", "type": "binding, Streptococcus pyogenes", "details": "PBS pH 7.4, 25 °C; mean ± 1 SD, n = 4", "procedure,_shortened": "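Stopped-flow fluorescence with 1:1 mixing at 25 °C in PBS pH 7.4, excitation 480 nm, emission through a 515-nm long-pass filter. The SpyTag variant-mClover3 was at 100 nM final against pseudo-first-order SpyCatcher variant-555 at 400 to 1,000 nM. kon came from a linear fit of the first-phase kobs against SpyCatcher variant concentration.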"}},
  "note": "Values joined by “and” are separate entries in the source; they are usually repeats but may differ in a detail not shown here. Equal values may be shown once.",
  "data": [
    {"substance": "RGVPHIVMVAAYKRYK [SpyTag003 DA-MBP]", "values": [
      {"measurement": "affinity by ITC", "setting": "[1]", "value": "too tight to measure by ITC"}
    ]},
    {"substance": "SpyTag002-mClover3 (peptide)", "values": [
      {"measurement": "kon", "setting": "[2]", "value": 420000, "unit": "M⁻¹ s⁻¹"}
    ]},
    {"substance": "SpyTag003 DA-MBP (peptide)", "values": [
      {"measurement": "Kd", "setting": "[3]", "value": 21, "unit": "nM"}
    ]},
    {"substance": "SpyTag003 DA-mClover3 (peptide)", "values": [
      {"measurement": "dissociation rate constant, first phase of the chase (90% of signal change)", "setting": "[4]", "value": 0.009, "unit": "s⁻¹"},
      {"measurement": "dissociation rate constant, second phase of the chase (10% of signal change)", "setting": "[4]", "value": 0.002, "unit": "s⁻¹"},
      {"measurement": "estimated Kd of one version of the complex (dissociation rate constant / kon)", "setting": "[4]", "value": "3 nM and 13 nM"},
      {"measurement": "kobs2 (second phase)", "setting": "[4]", "value": 0.08, "unit": "s⁻¹"},
      {"measurement": "kobs3 (third phase)", "setting": "[4]", "value": 0.004, "unit": "s⁻¹"},
      {"measurement": "kon", "setting": "[4]", "value": 680000, "unit": "M⁻¹ s⁻¹"}
    ]},
    {"substance": "SpyTag003-mClover3 (peptide)", "values": [
      {"measurement": "decrease in donor (mClover3) peak fluorescence intensity", "setting": "[4]", "value": 35, "unit": "%"},
      {"measurement": "kobs1 (first phase, 500 nM SpyCatcher003-555)", "setting": "[4]", "value": 0.54, "unit": "s⁻¹"},
      {"measurement": "kobs2 (second phase, 500 nM SpyCatcher003-555)", "setting": "[4]", "value": 0.016, "unit": "s⁻¹"},
      {"measurement": "kobs3 (third phase, 500 nM SpyCatcher003-555)", "setting": "[4]", "value": 0.004, "unit": "s⁻¹"},
      {"measurement": "koff", "setting": "[4]", "value": 0.26, "unit": "s⁻¹"},
      {"measurement": "kon", "setting": "[4]", "value": 620000, "unit": "M⁻¹ s⁻¹"}
    ]},
    {"substance": "SpyTag003-maltose binding protein (MBP) (peptide)", "values": [
      {"measurement": "percent completion of the covalent reaction (SpyCatcher003 in excess)", "setting": "[5]", "value": "> 99", "unit": "%"},
      {"measurement": "percent completion of the covalent reaction (SpyTag003 in excess)", "setting": "[5]", "value": "> 99", "unit": "%"},
      {"measurement": "percent completion of the covalent reaction (10 nM each, 15 min)", "setting": "[6]", "value": "> 90", "unit": "%"}
    ]},
    {"substance": "VPHIVMVDAYKRYK [SpyTag002 T112H]", "values": [
      {"measurement": "effect of Tag mutation on reaction rate", "setting": "[7]", "value": "enhanced reaction rate"}
    ]},
    {"substance": "VPTIVMVDAYKRYK [SpyTag002]", "values": [
      {"measurement": "improvement of rate of reaction over SpyTag/SpyCatcher", "setting": "[8]; by phage display selection, SpyTag002 and SpyCatcher002", "value": "> 12", "unit": "fold"},
      {"measurement": "second-order rate constant, SpyTag002/SpyCatcher002", "setting": "[8]; previously shown", "value": 20000, "unit": "M⁻¹ s⁻¹"},
      {"measurement": "association rate constant (kon)", "setting": "[9]", "value": "4.2 ± 0.5 × 10^5 M^−1 s^−1"}
    ]}
  ]
}
